# IMP-1 inhibitor: blocks Pseudomonas aeruginosa IMP-1 metallo-beta-lactamase. inhibition, % at 5.6 µM. 290,000 compounds, 0.45% hits. AID 1556. purified IMP-1, nitrocefin hydrolysis, epi-absorbance fluorescence;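 active = inhibition above the mean plus 3 SD of all compounds in the same screening run, cut at about 4.5% in these data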;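 also: 0% = IMP-1 with DMSO and 100% = DMSO wells lacking enzyme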
#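 Assay system: purified IMP-1; Quantity: IMP-1 0.2 nM before substrate addition; Medium: HEPES buffer pH 7.1 with ZnSO4 and Brij 35; Incubation: 15 min enzyme–compound preincubation, then 25 min nitrocefin reaction, 25 °C; Signal: fluorescence quenching readout, ex 480/em 530 nm; Controls: DMSO with and without IMP-1; Repeats: singlicate testing.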
# VIM-2 inh: blocks Pseudomonas aeruginosa VIM-2 metallo-beta-lactamase | 290,000 compounds, 0.89% hits | inhibition, % at 5.6 µM | purified VIM-2, nitrocefin hydrolysis, epi-absorbance fluorescence | AID 1527;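 active = inhibition above the mean of all tested compounds plus 3 SD, cutoff set per screening run, cut at about 7.5% in these data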;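 also: red hydrolysis product quenches plate fluorescence so inhibitors raise well fluorescence; 0% = enzyme with DMSO and 100% = DMSO without enzyme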
# PAFAH2 inh: inhibitors of human PAFAH2; 340,000 compounds, 0.99% hits; inhibition, % at 3.39 µM; AID 492956; recombinant PAFAH2, FP-rhodamine activity probe, fluorescence polarization; Q99487;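 active = inhibition above the mean over all tested compounds plus 3 SD, cut at about 30% in these data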;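 also: inhibitors block probe labeling of enzyme so polarization drops; 0% = enzyme with DMSO and 100% = wells lacking PAFAH2 protein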
# PAFAH1B2 inh: inhibitors of human PAFAH1B2. 340,000 compounds, 1.2% hits. P68402. recombinant PAFAH1B2, FP-rhodamine activity probe, fluorescence polarization. inhibition, % at 3.39 µM;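 active = inhibition above the mean of all tested compounds plus 3 SD, cut at about 24% in these data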;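 also: 0% = enzyme with DMSO and 100% = wells lacking PAFAH1B2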
# pPAFAH inh: inhibitors of human plasma PAF acetylhydrolase (pPAFAH); AID 463082; inhibition, % at 3.39 µM; 330,000 compounds, 1.5% hits; recombinant pPAFAH, FP-rhodamine probe fluorescence polarization; Q13093;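 active = inhibition above the mean inhibition across the screen plus 3 SD, cut at about 25% in these data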;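 also: inhibitors block binding of the rhodamine activity-based probe so polarization drops; 0% = enzyme with DMSO and 100% = wells lacking pPAFAH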
# Target sequence (Q13093 whole entry, looked up): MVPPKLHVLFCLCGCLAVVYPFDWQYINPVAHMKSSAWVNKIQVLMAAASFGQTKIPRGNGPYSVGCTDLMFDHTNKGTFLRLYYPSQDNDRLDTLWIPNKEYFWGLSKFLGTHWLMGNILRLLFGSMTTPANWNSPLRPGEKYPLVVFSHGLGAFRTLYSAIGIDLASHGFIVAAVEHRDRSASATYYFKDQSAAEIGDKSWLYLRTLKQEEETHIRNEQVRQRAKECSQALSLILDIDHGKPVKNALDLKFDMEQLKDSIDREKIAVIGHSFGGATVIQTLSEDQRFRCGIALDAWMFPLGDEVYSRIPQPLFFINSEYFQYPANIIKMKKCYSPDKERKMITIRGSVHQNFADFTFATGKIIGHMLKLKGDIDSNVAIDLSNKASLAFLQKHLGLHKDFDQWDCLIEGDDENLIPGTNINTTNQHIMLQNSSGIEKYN
# PAFAH1B3 FP inh: PAFAH1B3 (human) inhibition; 340,000 compounds, 0.28% hits; inhibition, % at 3.39 µM; recombinant PAFAH1B3, FP-rhodamine probe, fluorescence polarization; AID 492972; Q15102;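 active = inhibition above the screen-wide average of all tested compounds plus 3 SD, cut at about 25% in these data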;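 also: 0% = enzyme with DMSO only and 100% = wells lacking PAFAH1B3 protein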
# An asterisk follows results filed as active; x = not tested or not shown. The list is not random: actives were taken first. Their share in the collection is about 3.6%.
SMILES,IMP-1 inhibitor,VIM-2 inh,PAFAH2 inh,PAFAH1B2 inh,pPAFAH inh,PAFAH1B3 FP inh
COc1ccc(Nc2nc(-c3sc(C)nc3C)cs2)c(OC)c1,-5,-1,9,6,27*,-5
O=C(NCCC1CCCCN1S(=O)(=O)c1ccccc1)C(=O)NCc1ccc(F)cc1 (configuration not stated),x,x,1,27*,10,2
Cc1[nH]nc2c1C1(CCN(C(=O)OCc3ccccc3)CC1)C(C#N)=C(N)O2,-4,0,7,2,0,2
COC(=O)c1ccccc1NC(=S)NC(=O)c1ccccc1,4.7*,-1,-6,-2,1,-8
COc1ccc(N2CCN(C(=O)c3cc4c(C)nc5ccccc5c4o3)CC2)cc1,0,4,2,2,-5,6
Cc1c(NC(=O)c2ccc(NS(=O)(=O)c3ccccc3)cc2)c(=O)n(-c2ccccc2)n1C,-5,-2,8,5,8,0
Nc1ccc2c(c1)C(=NO)c1ccccc1-2,x,x,4,0,x,10
Cc1cc(C)c2nc(NNC(=O)c3ccc(S(=O)(=O)N4CC(C)CC(C)C4)cc3)sc2c1 (configuration not stated),-4,-5,8,17,19,8
COc1cc(CNC(=O)c2ccccc2NC(=O)C2=C(C)OCCS2)cc(OC)c1OC,-3,0,-5,3,2,8
N/C(=N\NS(=O)(=O)c1ccccc1Cl)c1ccccn1,x,x,0,0,0,10
CC12CCC(=O)C=C1C(F)CC1C2C(O)CC2(C)C1CCC2(O)C(=O)CO (configuration not stated),x,x,4,-1,x,6
CC(CN1CCCCC1)OC(=O)c1cc2ccccc2o1 (configuration not stated),-2,-1,-6,2,-3,0
CCOc1ccc2c3c(c(=O)oc2c1OCC)CCCC3,-2,2,13,5,5,5
CSc1cccc(N2CC(C(=O)N(CC(C)C)c3c(N)n(Cc4ccccc4)c(=O)[nH]c3=O)CC2=O)c1 (configuration not stated),x,x,7,5,4,9
O=C(CC1C(=O)NCCN1Cc1cccc(F)c1)NCCCOc1cccnc1 (configuration not stated),-1,-2,1,1,-1,8
Cc1nc2ccccc2n1CCOc1ccc([N+](=O)[O-])cc1,-2,0,-3,6,30*,8
COc1cccc2c1C(=O)c1c(O)c3c(c(O)c1C2=O)CC(O)(C(C)=O)CC3OC1CC(O)C(O)C(C)O1 (configuration not stated),x,x,68*,65*,x,52*
COc1ccc(CCNC(=O)CCNC(=O)N2CC(=O)Nc3ccccc32)cc1OC,-2,-2,-3,0,-2,10
Cc1ccccc1Cn1c(C)cc(C)c(C#N)c1=O,4.5*,-2,2,-1,6,-1
COc1ccc(-c2nc(CN3CCN(Cc4cccc(Cl)c4)CC3)c(C)o2)cc1,-4,-3,-4,6,2,5
Cc1ccc2[nH]c(=O)c(C3C(C#N)=C(N)Oc4c3ccc3cccnc43)cc2c1 (configuration not stated),-1,-1,11,3,25*,7
O=C(NCCCn1ccnc1)C(=O)NCC1OCCN1S(=O)(=O)c1ccc2c(c1)OCCO2 (configuration not stated),5.1*,1,3,1,7,8
Cc1cccc(Oc2nc(CN3CCOCC3)nc3sc4c(c23)CCCC4)c1,-4,1,-2,3,31*,2
COCCN(C(=O)COC(=O)/C=C/c1ccc(OC)c(OC)c1)c1c(N)n(Cc2ccccc2)c(=O)[nH]c1=O,x,x,0,2,-5,1
OCCNc1ncnc2c1sc1nc(N3CCOCC3)c3c(c12)CCC3,-3,-3,2,-3,-5,6
SMILES,IMP-1 inhibitor,VIM-2 inh,PAFAH2 inh,PAFAH1B2 inh,pPAFAH inh,PAFAH1B3 FP inh
CC(Oc1ccc2c(-c3ccccc3)cc(=O)oc2c1)C(=O)N[C@H](Cc1c[nH]c2ccccc12)C(=O)O (some centres not stated),-3,-1,15,76*,9,10
NC(=O)C1CCN(C(=O)Cc2ccc(-c3ccccc3)cc2)CC1,9.7*,-1,-1,-9,10,-1
N#Cc1ccc(S(=O)(=O)N2CCc3[nH]c4ccc(F)cc4c3C2)cc1,-2,-2,8,38*,13,5
O=C1SC(c2ccccc2)=C/C1=C\N1CCCCC1,4.8*,2,12,6,2,2
Cc1cc(C)c(NC(=O)COC(=O)Cc2cccs2)c(C)c1,x,x,3,1,26*,10
Cc1ccc2nc3c(cc(C(=O)NCCN4CCOCC4)c(=N)n3CCCN3CCOCC3)c(=O)n2c1,-4,8.9*,1,3,7,0
CCn1c(CSc2nnc3ccccn23)nc2cc(C(=O)O)ccc21,-2,-3,60*,49*,26*,44*
O=C(N/N=C/c1c(O)ccc2ccccc12)c1ccc(Br)o1,-4,-4,14,12,29*,35*
CCOC(=O)C1=CNS(=O)(=O)NC1c1ccc(OC(C)=O)cc1 (configuration not stated),x,x,2,1,4,2
N/C(=N\OC(=O)Cc1ccccc1)c1ccc(Br)cc1,-1,1,-1,27*,4,10
CSc1nsc(SCC(=O)Nc2ccc(C(N)=O)cc2)n1,-5,-2,1,6,4,15
Cc1noc(C)c1S(=O)(=O)N1CCCC(C(=O)NCCC2=CCCCC2)C1 (configuration not stated),-1,0,-2,9,1,16
O=C(Nc1ccc(Cl)c(C(F)(F)F)c1)C1CCCN(S(=O)(=O)c2cnc[nH]2)C1 (configuration not stated),6.6*,-2,1,8,0,-2
CC1CCCCC1NC(=O)COC(=O)c1ccc2c(=O)n3c(nc2c1)CCC3 (configuration not stated),x,x,9,2,-7,12
CC(C)NC(=O)CC1C(=O)NCCN1CC(c1ccccc1)c1ccccc1 (configuration not stated),0,3,-2,-1,29*,8
O=[N+]([O-])c1cc(CN2CCN(c3ccccc3)CC2)c(O)c2ncccc12,-5,-4,6,2,3,10
CCCCOc1ccc(-c2nc(SCC(N)=O)n[nH]2)cc1,5.2*,0,-2,-2,6,4
O=c1[nH]cnc2cc(-c3ccc(Br)cc3)sc12,-3,-1,1,13,-1,-11
CCOC(=O)C1CCCN(CC(=O)Nc2nccs2)C1 (configuration not stated),-4,-3,2,2,28*,5
Cc1ccccc1C(=O)c1cccn1CC(=O)NC1CCCC(C)C1C (configuration not stated),-2,-1,0,8,-3,10
CC(NS(=O)(=O)c1ccccc1)C1CC2CCC1C2 (configuration not stated),x,x,11,25*,7,3
Cc1cc(=O)oc(C)c1C(=O)Nc1ccc(Cl)cn1,-2,1,-7,0,7,2
Cc1c(Nc2nc3ccccc3n3cnnc23)cccc1[N+](=O)[O-],-3,-1,4,2,1,3
O=S(=O)(Nc1ccc2cn[nH]c2c1)c1ccc(Cl)cc1,-1,-1,17,32*,1,12
Cc1cccc(-n2c(Cc3ccccc3)n[nH]c2=S)c1,-1,3,3,19,-3,6

# Screening results as filed in PubChem BioAssay.
